Screening data deposited in PubChem by several laboratories.
This is a sample that favours compounds with a hit; in the whole collection about 5.4% have one here.
aSyn 5UTR inh: 5' untranslated region of α-synuclein, MLPCN primary screen; alpha-synuclein 5'UTR reporter, inhibitor activity; inhibition, % (tested at 7.5 µM); actives 0.82% (n = 300,000); in the data active means inhibition above about 60%; inconclusive means no clear call, values can overlap the other calls;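 further: H4 neuroglioblastoma cells stably carrying SNCA 5'UTR luciferase fusion; 0% = DMSO wells and 100% = positive control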
SKKanGAS inh: SKKanGAS growth inhibition; actives 1.3% (n = 300,000); inhibition, % at 7.5 µM; S. pyogenes SKKanGAS, kanamycin growth, BacTiter-Glo, 6 h; AID 1662;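 active means mean replicate score, as percent of positive control median, at least 50; inconclusive means mean below 50 but one replicate at or above 50; inactive means mean and every replicate below 50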;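 further: strain carries kanamycin resistance gene driven by streptokinase promoter and grows in 40 µg/ml kanamycin; loss of luminescence reflects streptokinase promoter inhibition or plain growth inhibition; 0% = median of DMSO wells and 100% = positive control at its reference dose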
Mdm2-MdmX inh: human Mdm2/MdmX binding inhibition. O15151+Q00987. SaOS-2 split-luciferase Mdm2/MdmX complementation, luminescence. inhibition, % at 8 µM. actives 3% (n = 330,000). AID 485346;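 active means inhibition of at least 50% at 8 µM in the primary screen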
Target sequence (O15151 whole entry, looked up): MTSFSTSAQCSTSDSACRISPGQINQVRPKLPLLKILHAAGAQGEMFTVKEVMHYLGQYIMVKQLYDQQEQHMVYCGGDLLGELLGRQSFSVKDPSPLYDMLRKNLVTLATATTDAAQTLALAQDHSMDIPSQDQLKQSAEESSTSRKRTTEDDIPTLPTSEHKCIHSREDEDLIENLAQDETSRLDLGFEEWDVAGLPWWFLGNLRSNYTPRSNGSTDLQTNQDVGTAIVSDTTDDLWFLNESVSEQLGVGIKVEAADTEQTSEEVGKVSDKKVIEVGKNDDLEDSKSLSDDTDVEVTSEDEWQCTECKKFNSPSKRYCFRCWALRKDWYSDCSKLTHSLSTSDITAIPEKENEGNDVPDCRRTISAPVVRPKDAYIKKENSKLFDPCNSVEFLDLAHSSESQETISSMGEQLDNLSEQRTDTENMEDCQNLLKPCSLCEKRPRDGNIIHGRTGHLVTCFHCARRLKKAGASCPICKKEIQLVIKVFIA
Target sequence (Q00987 whole entry, looked up): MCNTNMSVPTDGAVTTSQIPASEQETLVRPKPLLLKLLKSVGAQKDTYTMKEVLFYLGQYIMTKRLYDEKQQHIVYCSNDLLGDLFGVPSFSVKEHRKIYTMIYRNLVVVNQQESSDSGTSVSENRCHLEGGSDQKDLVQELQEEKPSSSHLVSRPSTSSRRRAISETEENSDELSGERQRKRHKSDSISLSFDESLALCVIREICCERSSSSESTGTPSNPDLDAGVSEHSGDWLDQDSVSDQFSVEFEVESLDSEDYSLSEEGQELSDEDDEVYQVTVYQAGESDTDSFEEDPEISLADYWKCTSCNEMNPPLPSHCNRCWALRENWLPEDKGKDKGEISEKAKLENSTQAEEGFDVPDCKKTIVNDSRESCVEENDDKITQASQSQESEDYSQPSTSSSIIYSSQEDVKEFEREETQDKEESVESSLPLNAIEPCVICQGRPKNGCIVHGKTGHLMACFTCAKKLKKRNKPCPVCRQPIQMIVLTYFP
CSC inhib: cancer stem cell inhibition; actives 1.1% (n = 300,000); cancer stem cell-like cells viability, luminescence; AID 2717; inhibition, % at 7.5 µM; in the data active means inhibition above about 75%; inconclusive means no clear call, values can overlap the other calls; tested in HMLE shEcad cells
T cruzi repl: blocks replication of Trypanosoma cruzi | inhibition, % (test concentration not listed) | T. cruzi beta-gal in NIH3T3, luminescence, 90 h | actives 1.4% (n = 300,000);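 active means mean inhibition across valid replicates above about 55%, limit read from the data; inconclusive means mean below that limit but half or more replicates reach it; inactive means mean below it, under half of replicates reach it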;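 further: signal also drops with host cell toxicity which is not excluded here; 0% = plate median of DMSO wells and 100% = zero luminescence signal; higher percent means less beta-gal luminescence so fewer parasites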
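assay system = mouse NIH/3T3 fibroblasts infected with β-gal-expressing T. cruzi Tulahuen C4 | input = 5,000 NIH/3T3 host cells per well | buffer or medium = DMEM plus 2% FBS | timing = 3 h host attachment, then at least 90 h co-culture | measured by = GalScreen luminescence, 60 min | evaluation = luminescence reflecting intracellular parasite burden, expressed as percent inhibition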
Numbers without * were called inactive; ? = inconclusive; · = not tested or not shown.

SMILES	aSyn 5UTR inh	SKKanGAS inh	Mdm2-MdmX inh	CSC inhib	T cruzi repl
Nc1c(-c2ccccc2)c(CSc2nc3ccccc3[nH]2)nn1-c1ccc(Cl)cc1	33.5	29.9	·	36.6	64.1*
COc1ccc(CCNC(=O)CN(C)S(=O)(=O)c2cccs2)cc1	·	·	5.7	0.9	·
Fc1ccc(NC(=S)Nc2cc(-c3ccccc3)[nH]n2)cc1Cl	-26.8	32.0	-7.9	87.6*	34.3
COc1cc(/C=N/NC(=O)c2cc(-c3cccn3C)n[nH]2)cc(OC)c1OC	-71.4	62.8*	-49.6	-6.0	5.3
COc1cc(OC)cc(-c2c(-c3cccs3)c3cc(Br)ccc3n2C)c1	·	·	21.4	45.8	·
O=C(NC1CCCc2ccccc21)c1ccccc1 (configuration not stated)	14.9	28.1	18.3	·	-1.3
O=C(O)c1ccc(-n2nnnc2Oc2cccc3cccnc23)cc1	4.0	·	7.5	·	-7.4
CC1CC(C)CN(C(=O)CSc2ncnc3sccc23)C1 (configuration not stated)	·	·	-13.3	-4.5	·
COc1ccc(CC(=O)Nc2nc(-c3ccc(F)c(F)c3)cs2)cc1	-41.4	12.0	27.2	67.4	13.7
CS(=O)(=O)/C(C#N)=C/c1c(-c2ccccc2)nc2n1CCS2	-16.1	9.0	13.7	-15.0	2.5
Nc1ncnc2c1ncn2[C@@H]1O[C@H](CNS(=O)(=O)c2cc(S(=O)(=O)c3ccccc3)cs2)[C@@H](O)[C@H]1O	·	·	36.7	·	·
C/C(=N\NC(=O)c1ccccc1)c1nc2ccccc2n1C	62.3*	8.3	29.8	13.7	-54.8
COc1cccc(Nc2nc(-c3ccccc3)nc3ccccc23)c1	-2.6	8.3	16.9	91.5*	12.4
CCn1cc([N+](=O)[O-])c(C(=O)N2N=C(c3ccc(O)c(OC)c3)CC2c2ccccc2O)n1 (configuration not stated)	21.3	6.3	20.5	12.0	15.9
CCc1ccc(Oc2ncnc(N)c2[N+](=O)[O-])cc1	-0.2	0.8	12.6	6.8	-4.3
O=Nc1c(O)n(Cc2ccc(Cl)cc2Cl)c2ccccc12	0.3	11.6	35.5	112.6*	27.7
O=C(NNc1ccccc1C(F)(F)F)c1sccc1Br	19.1	9.5	7.7	7.8	·
CCOC(=O)c1c(NC(=O)COC(=O)c2ccccc2NC)sc(C(=O)N(C)C)c1C	21.4	40.2	12.0	·	58.7*
C[C@@H]1CC=C[C@H]2[C@H]1C(=O)N(Cc1ccccc1)[C@H]2c1ccc2ccccc2c1	1.2	43.7	25.4	86.5*	15.2
COc1cccc(-c2cc3nc(-c4ccccc4)cc(N4CCCC(O)C4)n3n2)c1 (configuration not stated)	3.8	48.7	32.1	90.2*	37.0
COc1ccc(C2=Nn3c(nnc3-c3ccccc3)SC2)cc1OC	?	5.6	33.5	15.7	-12.7
N/C(=N\OC(=O)N1c2ccccc2Sc2ccccc21)c1ccccc1	-18.8	-6.9	19.6	1.2	82.4*
COc1ccc(NCC(=O)NN=C2CCS(=O)(=O)c3ccc(F)cc32)cc1	·	·	1.6	-12.7	·
CCOc1ccc(N(CC(=O)NCCC2=CCCCC2)S(=O)(=O)c2ccccc2)cc1	13.0	-6.9	9.2	-11.3	62.0*
CN1CCN(S(=O)(=O)c2ccc(NC(=O)COc3ccccc3)cc2)CC1	7.1	3.4	4.8	9.8	-42.1
SMILES	aSyn 5UTR inh	SKKanGAS inh	Mdm2-MdmX inh	CSC inhib	T cruzi repl
Cc1cc(C)c2nc(-c3ccncc3)cc(C(=O)N3CCN(Cc4ccccc4Cl)CC3)c2c1	18.7	74.3*	45.6	1.8	61.1*
COc1ccc(N(CC(=O)NCCC2=CCCCC2)S(=O)(=O)c2ccc(C)cc2)cc1	9.7	0.5	16.4	-4.2	61.9*
CCOc1nc2ccccc2nc1C	9.3	1.5	5.1	-1.8	-2.2
Cn1c(=N)n(CC(=O)c2ccccc2)c2ccccc21	89.8*	-3.4	-62.3	-2.9	-10.2
Cc1ccc(S(=O)(=O)Nc2csc(C)c2C(=O)O)cc1	11.1	10.0	16.9	-9.8	-4.4
Cc1ccccc1NC(=O)COC(=O)c1ccccc1SCC(=O)N1CCCC1	-2.1	-2.0	-3.1	-1.7	-16.9
O=C(/C=C/c1cccs1)NC(=S)Nc1ccccc1	-35.4	5.1	10.2	1.8	-0.4
CC(=O)c1cccc(NC(=O)c2ccccc2OCc2ccc(F)cc2)c1	20.0	-4.6	8.6	3.0	24.4
COc1ccc(C(=O)NNC(=S)NC(=O)/C=C/c2cccs2)cc1	29.8	62.3*	42.3	-8.2	-14.6
C#CCOCCOCCOCCNc1nc(N2CCN(C(=O)CCCCCCCCCCNC(=O)[C@H](CCCCN)n3cc(CCO)nn3)CC2)nc(N2CCN(C(=O)CCCCCCCCCCNC(=O)[C@H](CCCCN)n3cc(CCO)nn3)CC2)n1	·	·	13.7	6.9	·
CCOc1ccc(/C=C2\SC(=S)N(CCC(=O)O)C2=O)cc1	114.6*	-6.0	27.6	-3.3	-24.0
OCc1ccc2c(c1)c(-c1ccc3c(c1)OCCO3)c(-c1ccccc1)n2-c1ccccc1	·	·	29.0	92.2*	·
Cn1c2ccccc2c(=O)c2cc(C#Cc3ccc(N)cc3)ccc21	-89.1	84.5*	-57.9	46.1	46.3
CCOc1ccc(NC(=O)Nc2ccon2)cc1	-116.5	10.5	13.5	12.4	-21.4
C/C(=N\Nc1nc(C)c(C)s1)c1ccc([N+](=O)[O-])cc1	-130.0	14.2	10.1	3.0	-6.2
COc1cccc(/C=N/NC(=O)c2ccoc2C)c1O	-70.6	77.2*	23.2	13.7	8.8
COC(=O)c1ccc(NC(=S)N(Cc2cccnc2)Cc2ccco2)cc1	-5.9	0.5	-16.5	-19.5	72.6*
COc1ccc(C(=O)N/C(=C\c2cn(S(=O)(=O)N(C)C)c3ccccc23)C(=O)NC(C)C)cc1	6.5	-12.8	-0.9	-10.8	12.1
CC(=O)N(C)c1nnc(-c2ccccn2)s1	-70.6	-13.2	-38.6	-4.0	-6.9
O=S(=O)(Cc1cc(Sc2ccc(Cl)cc2)nc(-c2ccccc2)n1)c1ccccc1	7.2	-0.2	21.0	-4.3	54.6*
NS(=O)(=O)c1ccc(CCNCc2ccccc2OCc2ccc(Cl)cc2)cc1	-3.1	-3.3	35.2	8.6	15.6
COc1cccc(/C=C2/Sc3ccc(C(=O)NCCCN4CCCC4)cc3NC2=O)c1	-23.3	-4.8	34.9	1.6	30.9
CCCC(=O)NC(c1ccccc1)c1c(O)ccc2ccccc12 (configuration not stated)	7.9	-1.3	2.8	4.3	33.9
Cc1ccc(NCc2cccnc2)cc1	0.7	2.5	-31.9	-2.0	-9.2
